Most compounds without a hit are left out; they make up all but 4% or so of the library.
H9c2 protect = cardioprotection against H2O2-induced cell death, primary screen, uHTS, H9c2 cells, ATPLite luminescence | 0.63% of 360,000 active | protection from H2O2 cell death, % at 20 µM | AID 588492, 2011 | H9c2 cardiomyocytes, H2O2 injury protection, 2 h;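 active = compounds giving at least 50% protection of heart cells from peroxide-induced death in the single-dose screen, raw or plate-pattern-corrected value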
SENP1 inh = human SENP1 catalytic domain inhibitors, primary screen, biochemical, FRET, uHTS; recombinant SENP1 catalytic domain, CyPet-SUMO1-YPet FRET cleavage; inhibition, % at 10 µM; 0.21% of 360,000 active;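 active = inhibition at least 30% at 10 µM, raw YFP signal under a set limit, fluorescence ratio 0.5 to 1.5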
Target sequence (Q9P0U3 419-644 limits assumed): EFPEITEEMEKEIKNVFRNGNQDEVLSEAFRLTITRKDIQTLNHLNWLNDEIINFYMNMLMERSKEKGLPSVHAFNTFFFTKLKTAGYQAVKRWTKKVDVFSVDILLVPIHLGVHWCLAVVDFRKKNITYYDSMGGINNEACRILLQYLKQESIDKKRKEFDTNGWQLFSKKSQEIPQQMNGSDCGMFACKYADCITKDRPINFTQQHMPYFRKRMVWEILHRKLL
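Assay system: hSENP1 catalytic domain, recombinant. Amount: SENP1 enzyme, 20 pM final. Schedule: 50 min reaction, RT, dark. Technique: FRET, CFP and YFP emission. Control set: no-enzyme wells low, DMSO-plus-enzyme wells high control.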
GRIN3A LBD mod = binders of NR3A ligand-binding domain, primary screen, biophysical, differential scanning fluorimetry, uHTS | Glutamate receptor ionotropic, NMDA 3A (GRIN3A) ligand-binding domain | NR3A LBD differential scanning fluorimetry, Tm shift; 0% = protein alone, 100% = glycine-bound protein | Tm shift relative to glycine control, % at 25 µM | 2.5% of 340,000 active | AID 1259313, 2017;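 active = melting temperature shift of at least 10% of the positive control shift, at one fixed dose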
FAS TE block = FAS thioesterase domain inhibitors, primary screen, biochemical, fluorescence intensity, uHTS; recombinant FAS-TE, OMFH fluorogenic substrate, fluorescence endpoint; inhibition, % at 15 µM; Fatty acid synthase (Homo sapiens), P49327; AID 602261, 2012; 0.67% of 360,000 active;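 active = compounds whose normalised, plate-corrected inhibition of enzyme fluorescence in the single-dose primary screen is 50% or more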
iPSC survival up = enhancers of single-cell hiPSC survival, primary screen, ATPlite luminescence; 0.044% of 360,000 active; survival enhancement, % at 20 µM; 100% = ROCK inhibitor wells, 0% = DMSO; AID 602274, 2012; in the data active = survival enhancement above about 18%;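 also: cells exposed to compounds for 16 hours before the ATP read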
Arr AP2 block = inhibitors of beta-arrestin/AP2 binding, primary screen, biochemical, GPCR trafficking, flow cytometry | beta-arrestin 1 C-terminal peptide binding to AP2 beta2-adaptin appendage (human) | 0.31% of 340,000 active | FITC-arrestin peptide / GST-AP2 beads; AP2 beta2 appendage carries R879A mutation | inhibition, % at 10 µM;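 active = inhibition above a set limit, near 3 SD of compounds lacking own fluorescence, cut at about 54% in these data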
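System: GST-AP2 R879A glutathione beads. Medium: PBS with 0.05% Tween 20 and 0.1% BSA. Also added: FITC-arrestin peptide, 50 nM. Incubation: 12 min plus 1 h, RT. Measured by: high-throughput flow cytometry of beads, ex 488, em 535 nm. Evaluation: percent drop in bead-associated FITC signal.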
FAS-TE inh conf = FAS thioesterase domain inhibitors, confirmation, biochemical, fluorescence intensity, single concentration | 45% of 2,300 active | shares compounds with FAS TE block | recombinant FAS-TE, OMFH fluorogenic substrate | inhibition, % at 15 µM;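 active = compounds inhibiting the enzyme by at least 50% at 15 µM in any one of the replicates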
A number is an active result; n = inactive; x = no result shown.

SMILES	H9c2 protect	SENP1 inh	GRIN3A LBD mod	FAS TE block	iPSC survival up	Arr AP2 block	FAS-TE inh conf
CC1([N+](=O)[O-])COP(=O)(Nc2cccc(Cl)c2)OC1 (stereo unspecified)	n	n	n	n	n	n	x
O=C(NCP(=O)(Oc1ccccc1)Oc1ccccc1)OCc1ccccc1	n	n	x	n	n	x	x
CC(C)C[C@@H]1COc2cc(N3CCN(C)CC3)ccc2S(=O)(=O)N1	x	n	x	n	n	x	x
COc1ccc(-n2nnnc2C(c2ccccc2OC(F)(F)F)N2CCC(n3c(=O)[nH]c4ccccc43)CC2)cc1 (stereo unspecified)	n	n	x	60	n	x	n
COC(=O)C1=C(c2cccc3c2S(=O)(=O)c2ccccc2-3)C[C@@H]2CC[C@H]1N2C(=O)N1CCc2cc(OC)c(OC)cc2C1	n	n	n	68	n	n	n
CCOC(=O)NC1CCc2cc(OC)c(OC)c(OC)c2-c2ccc(OC)c(=O)cc21 (stereo unspecified)	n	n	n	n	n	n	x
COc1ccc(NC(=S)N2Cc3ccccc3-n3nncc3C2)c(OC)c1	n	n	x	n	n	x	x
COc1cccc(C(c2nnnn2-c2c(C)cccc2C)N2CCC(n3c(=O)[nH]c4ccccc43)CC2)c1OC (stereo unspecified)	n	n	x	82	n	x	n
COc1ccc2c(c1O)[C@]13CCN(C)[C@H](C2)[C@@H]1CCC(=O)C3	n	n	n	n	n	n	x
CCOC(=O)[C@]12Cc3cc(C)ccc3[C@H]1N(C(C)C)C(=O)c1ccccc12	x	n	x	57	n	x	n
O=C1c2ccccc2-n2nnc(-c3ccccc3)c2C2c3cc(Br)ccc3CCN12 (stereo unspecified)	n	n	x	n	n	x	x
CCCCCn1c(N)c(C(=O)NCCN2CCOCC2)c2nc3ccccc3nc21	n	n	n	n	n	n	x
Cc1ccc2nc(-c3ccc(CN4CCC(n5c(=O)[nH]c6ccccc65)CC4)cc3)c(-c3ccccc3)nc2c1	x	n	x	72	n	x	n
NP(=O)(Oc1ccccc1Cl)Oc1ccccc1Cl	n	n	n	75	n	n	85
COC(=O)C1=C(c2cccc3c2S(=O)(=O)c2ccccc2-3)C[C@@H]2CC[C@H]1N2C(=O)N1CCOCC1	n	n	n	n	n	n	x
O=S(=O)(c1cccc2ccccc12)N1Cc2ccccc2-n2nncc2C1	n	n	x	n	n	x	x
S=C(NCCc1ccccc1)N1Cc2cc(Br)ccc2-n2nncc2C1	n	n	x	62	n	x	25
CCC(C)C1NC(=O)C(NC(=O)C(CC(C)C)N(C)C(=O)C2CCCN2C(=O)C(C)O)C(C)OC(=O)C(Cc2ccc(OC)cc2)N(C)C(=O)C2CCCN2C(=O)C(CC(C)C)NC(=O)[C@H](C)C(=O)[C@H](C(C)C)OC(=O)CC1O (stereo partly specified)	n	n	n	n	n	n	x
CN1CCc2nc(SCc3ccccc3Br)c(C#N)cc2C1	n	n	n	54	n	n	45
CCN1C(=O)CC(c2cccnc2)=Nc2ccccc21	n	n	n	n	n	n	x
CCCCn1nnnc1C(CCc1ccccc1)N1CCC(n2c(=O)[nH]c3ccccc32)CC1 (stereo unspecified)	n	n	x	n	n	x	x
COC(=O)[C@@]1(Sc2ccc(C)cc2)CC(=O)N(P(=O)(OC)OC)[C@@H]1c1ccccc1	x	n	x	n	n	x	x
O=C1C=CC(=O)C2C1C1(Cl)C(Cl)=C(Cl)C2(Cl)C1(Cl)Cl (stereo unspecified)	n	n	n	60	n	n	57
CN(Cc1cccc(-c2cccnc2)c1)C(=O)Oc1ccc([N+](=O)[O-])cc1	x	n	x	51	n	x	n
COc1ccc(-n2nnnc2C(c2ccccc2OC(F)(F)F)N2CCC3(CC2)C(=O)NCN3c2ccccc2)cc1 (stereo unspecified)	n	n	x	60	n	x	n
SMILES	H9c2 protect	SENP1 inh	GRIN3A LBD mod	FAS TE block	iPSC survival up	Arr AP2 block	FAS-TE inh conf
O=C(Nc1nccs1)C(Cl)(Cl)Cl	n	n	n	n	n	n	x
CC(C)C(O)(C(=O)OCC1=CCN2CCC(O)C12)C(C)O (stereo unspecified)	n	n	x	n	n	x	x
C=CCn1c(=O)c(C=Nc2c(OC)cccc2[N+](=O)[O-])c(O)n(CCCC)c1=O	n	n	n	70	n	n	n
COc1ccc(C(c2nnnn2-c2ccc3c(c2)OCCO3)N2CCC(n3c(=O)[nH]c4ccccc43)CC2)cc1 (stereo unspecified)	n	n	x	54	n	x	n
COC(=O)C1=Nc2ccccc2/C1=C\c1c(O)n(C)c(=O)n(C)c1=O	n	n	n	n	n	n	x
O=Cc1c(C(=O)O)n(Cc2ccccc2Cl)c2ccccc12	n	n	n	n	n	n	x
COc1ccc([N+](=O)[O-])cc1N=Cc1c(O)n(CCc2ccccc2)c(=O)n(C(C)C)c1=O	n	n	n	72	n	n	n
Cc1nc2cc(F)ccc2n1C1CCN(Cc2nnnn2CCc2ccccc2)CC1	n	n	n	n	n	n	x
O=c1[nH]c2ccccc2n1C1CCN(Cc2ccc(-c3nc4ccccc4nc3-c3ccccc3)cc2)CC1	x	n	x	61	n	x	n
CCOC(=O)[C@]12Cc3cc(OC)ccc3[C@H]1N(C1CCCCC1)C(=O)c1cc(OC)ccc12	x	n	x	62	n	x	n
O=c1[nH]c2ccccc2n1C1CCN(Cc2ccc(-c3nc4ccc(F)cc4nc3-c3ccccc3)cc2)CC1	x	n	x	63	n	x	n
